Data published in PMC11112715 (ACS Omega, 2024).
Where two headings read alike, the source gives them in different places.

How the values were obtained:
[1] = tested on: SCC-9 cells (human tongue oral squamous cell carcinoma); test: MTT cell viability assay in SCC-9 cells; format: cell-based; details: for IC50: read-out: IC50 SSC9 oral squamous cell carcinoma; for Selectivity index (S.I.): IC50 in NIH3T3 / IC50 in SCC-9
Summary of the method: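 SCC-9 tongue OSCC cells from ATCC, grown in 1:1 DMEM/F12 with 10% FBS and 400 ng/mL hydrocortisone, 37 °C, 5% CO2. Plated at 5 × 10³ cells/well in triplicate, 48 h with graded test compound doses against matched DMSO (100% viability). MTT for 4 h, formazan in methanol/DMSO 1:1, absorbance 560 nm minus 670 nm. S.I. = IC50 NIH3T3 / IC50 SCC-9.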

SCC-9 cells = test: Cell cycle progression and cell death, propidium iodide flow cytometry; format: cell-based, human; details: 48 h, compared to negative control
[2] = tested on: NIH3T3 mouse fibroblast cells; test: MTT cell viability assay in NIH3T3 normal fibroblasts; format: cell-based; details: read-out: IC50 NIH3T3 normal mouse fibroblasts
Summary of the method: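 NIH3T3 fibroblasts from ATCC, kept in DMEM with 10% FBS at 37 °C, 5% CO2. Seeded at 5 × 10³ cells/well in triplicate and exposed to a range of test compound concentrations for 48 h; DMSO diluted in medium at matching levels set 100% viability. MTT in medium for 4 h, formazan dissolved in 1:1 methanol/DMSO, A560 read minus 670 nm background.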

| Compound | IC50 ([1]; Homo sapiens, SCC-9, 48 h) | Selectivity index (S.I.) [1] | Effect on DNA fragmentation (SCC-9 cells) | Effect on cells in G2/M phases (SCC-9 cells) | Effect on proportion of cells in G0/G1 phase (SCC-9 cells) | IC50 ([2]; Mus musculus, NIH3T3, 48 h) | IC50 ([1]; MTT, 48 h treatment) | IC50 ([2]; MTT, 48 h treatment) |
| --- | --- | --- | --- | --- | --- | --- | --- | --- |
| O=C1C=C(OCC#C[Se]c2ccc(C(F)(F)F)cc2)C(=O)c2ccccc21 [Compound 9f, 2-((3-((4-(Trifluoromethyl)phenyl)selanyl)prop-2-yn-1-yl)oxy)naphthalene-1,4-dione] | 31.7 µM | 1.78 | increased DNA fragmentation | marked reduction of cells in the G2/M phases | increased numbers of cells in the G0/G1 phase | 56.5 µM | – | – |
| Cc1cc(C)c([Se]C#CCOC2=CC(=O)c3ccccc3C2=O)c(C)c1 [Compound 9h, 2-((3-(Mesitylselanyl)prop-2-yn-1-yl)oxy)naphthalene-1,4-dione] | 49 µM | – | – | – | – | – | – | – |
| CCCC[Se]C#CCOC1=CC(=O)c2ccccc2C1=O [Compound 9i, 2-((3-(Butylselanyl)prop-2-yn-1-yl)oxy)naphthalene-1,4-dione] | 37.4 µM | – | – | – | – | – | – | – |
| O=C1C=C(OCC#C[Te]c2ccc(Cl)cc2)C(=O)c2ccccc21 [Compound 10c, 2-((3-((4-Chlorophenyl)tellanyl)prop-2-yn-1-yl)oxy)naphthalene-1,4-dione] | 2.89 µM | 1.70 | increased DNA fragmentation | marked reduction of cells in the G2/M phases | – | 4.9 µM | – | – |
| O=C1C=C(OCC#C[Se]c2ccc(Cl)cc2)C(=O)c2ccccc21 [Compound 9e, 2-((3-((4-Chlorophenyl)selanyl)prop-2-yn-1-yl)oxy)naphthalene-1,4-dione] | 65.4 µM | – | – | – | – | – | – | – |
| Cc1ccc([Te]C#CCOC2=CC(=O)c3ccccc3C2=O)cc1 [Compound 10b, 2-((3-(p-Tolyltellanyl)prop-2-yn-1-yl)oxy)naphthalene-1,4-dione] | 4 µM | 0.57 | increased DNA fragmentation | no apparent alteration in the percentage of cells in the G2/M phases | significantly decreased the proportion of cells in the G0/G1 phase | 2.27 µM | – | – |
| COc1ccc([Se]C#CCOC2=CC(=O)c3ccccc3C2=O)cc1 [Compound 9c, 2-((3-((4-Methoxyphenyl)selanyl)prop-2-yn-1-yl)oxy)naphthalene-1,4-dione] | 24.8 µM | 1.10 | – | – | increased numbers of cells in the G0/G1 phase | 27.2 µM | – | – |
| C#CCOC1=C(Sc2ccccc2)C(=O)c2ccccc2C1=O [Compound 11, 2-(Phenylthio)-3-(prop-2-yn-1-yloxy)naphthalene-1,4-dione] | 62.3 µM | – | – | – | – | – | – | – |
| N.N.O=C([O-])C1(C(=O)[O-])CCC1.[Pt+2] [carboplatin, reference compound] | – | 0.27 | – | – | – | – | 572 µM | 156 µM |
| COc1cccc2c1C(=O)c1c(O)c3c(c(O)c1C2=O)C[C@@](O)(C(=O)CO)C[C@@H]3O[C@H]1C[C@H](N)[C@H](O)[C@H](C)O1 [doxorubicin, reference compound] | 2.71 µM | 0.61 | – | – | – | 1.66 µM | – | – |
| O=C1C=C(OCC#C[Se]c2ccc(F)cc2)C(=O)c2ccccc21 [Compound 9d, 2-((3-((4-Fluorophenyl)selanyl)prop-2-yn-1-yl)oxy)naphthalene-1,4-dione] | 23.5 µM | 1.03 | – | – | – | 24.2 µM | – | – |
| O=C1C=C(OCC#C[Se]c2ccc3ccccc3c2)C(=O)c2ccccc21 [Compound 9g, 2-((3-(Naphthalen-2-ylselanyl)prop-2-yn-1-yl)oxy)naphthalene-1,4-Dione] | 68.2 µM | – | – | – | – | – | – | – |
| O=C1C=C(OCC#C[Se]c2ccccc2)C(=O)c2ccccc21 [Compound 9a, 2-((3-(Phenylselanyl)prop-2-yn-1-yl)oxy)naphthalene-1,4-dione] | 31.9 µM | 2.62 | – | – | – | 83.6 µM | – | – |
| Cc1ccc([Se]C#CCOC2=CC(=O)c3ccccc3C2=O)cc1 [Compound 9b, 2-((3-(p-Tolylselanyl)prop-2-yn-1-yl)oxy)naphthalene-1,4-dione] | 17.1 µM | 0.52 | – | – | – | 8.93 µM | – | – |
| O=C1C=C(OCC#C[Te]c2ccccc2)C(=O)c2ccccc21 [Compound 10a, 2-((3-(Phenyltellanyl)prop-2-yn-1-yl)oxy)naphthalene-1,4-dione] | 1.65 µM | 3.53 | increased DNA fragmentation | no apparent alteration in the percentage of cells in the G2/M phases | significantly decreased the proportion of cells in the G0/G1 phase | 5.83 µM | – | – |
